# Results reported in ChEMBL document CHEMBL1157190, “Design, synthesis, and anticonvulsant activity of N-phenylamino derivatives of 3,3-dialkyl-pyrrolidine-2,5-diones and hexahydro-isoindole-1,3-diones” (Bioorg Med Chem, 2008).
# Activity calls are given as the source filed them. The rule behind the calls is not given here.
# Columns and labels:
# Rattus norvegicus [1] = assay: Anticonvulsant activity in Sprague-Dawley rat assessed as protection against seizure at 30 mg/kg, po after 0.5 hr by maximal electroshock test; type: functional
# In short: (§1)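 Male Sprague–Dawley rats; compound suspended in 0.5% methylcellulose/water and given orally at a fixed 30 mg/kg, four rats per time point. MES test run at 0.25, 0.5, 1, 2 and 4 h after dosing, with motor impairment checked in parallel. Read-out: number of rats of four protected.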
# Rattus norvegicus [2] = assay: Anticonvulsant activity in Sprague-Dawley rat assessed as protection against seizure at 30 mg/kg, po after 4 hrs by maximal electroshock test; type: functional; in short: as §1
# Mus musculus [3] = assay: Anticonvulsant activity in ip dosed CF1 albino mouse assessed as inhibition of maximal electroshock-induced electrical stimulus after 0.5 hr; type: functional
# In short: (§2)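 Male CF-1 mice injected intraperitoneally at 30, 100 and 300 mg/kg, suspended in 0.5% methylcellulose/water. MES or subcutaneous pentylenetetrazole challenge at 0.5 and 4 h; selected compounds also at 1 or 2 h.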
# Rattus norvegicus [4] = assay: Anticonvulsant activity in Sprague-Dawley rat assessed as protection against seizure at 30 mg/kg, po after 1 hr by maximal electroshock test; type: functional; in short: as §1
# Mus musculus [5] = assay: Neurotoxicity in ip dosed CF1 albino mouse at 300 mg/kg after 4 hrs by rotarod test; type: toxicity, organism-based; parameters: dose 300 mg/kg, route intraperitoneal; settings: in vivo
# In short: (§3)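 CF-1 mice given 30, 100 or 300 mg/kg ip in 0.5% methylcellulose/water, examined at 0.5 and 4 h. Rotorod test: neurotoxicity is the inability to keep equilibrium on the rod for a given time. Value is the minimum dose giving motor impairment; a dash means none at 300 mg/kg.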
# Mus musculus [6] = assay: Anticonvulsant activity in ip dosed CF1 albino mouse assessed as inhibition of maximal electroshock-induced electrical stimulus after 1 hr; type: functional; in short: as §2
# [7] = Lipophilicity, log kw of compound by RP-HPLC; type: physicochemical
# In short: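 RP-HPLC on a C18 end-capped column at room temperature, with UV detection at 214 nm and uracil as the unretained marker. Capacity factor k = (tr − t0)/t0, from the mean of three measurement sets. log k extrapolated to 100% water (log k = log kw − Sφ) to give log kw.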
# Mus musculus [8] = assay: Anticonvulsant activity in ip dosed CF1 albino mouse assessed as inhibition of maximal electroshock-induced electrical stimulus after 4 hrs; type: functional; in short: as §2
# Rattus norvegicus [9] = assay: Anticonvulsant activity in Sprague-Dawley rat assessed as protection against seizure at 30 mg/kg, po after 2 hrs by maximal electroshock test; type: functional; in short: as §1
# Mus musculus [10] = assay: Anticonvulsant activity in ip dosed CF1 albino mouse assessed as inhibition of subcutaneous pentylenetetrazole-induced electrical stimulus at 300 mg/kg after 4 hrs; type: functional, organism-based; parameters: dose 300 mg/kg; in short: as §2
# Mus musculus [11] = assay: Neurotoxicity in ip dosed CF1 albino mouse after 0.5 hr by rotarod test; type: toxicity, organism-based; settings: in vivo; in short: as §3
# Mus musculus [12] = assay: Anticonvulsant activity in ip dosed CF1 albino mouse assessed as inhibition of subcutaneous pentylenetetrazole-induced electrical stimulus at 300 mg/kg after 0.5 hr; type: functional, organism-based; parameters: dose 300 mg/kg; in short: as §2
# Rattus norvegicus [13] = assay: Anticonvulsant activity in po dosed Sprague-Dawley rat assessed as inhibition of maximal electroshock-induced electrical stimulus after 0.5 hr; type: functional
# In short: (§4)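 Oral dosing in male Sprague–Dawley rats at the previously estimated time of peak effect. Groups of eight rats received various doses until at least three points fell between 10 and 90% MES protection or minimal neurotoxicity (rotorod). ED50 and TD50 with 95% confidence intervals from regression of the plotted data; protective index = TD50/ED50.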
# [14] = Neurotoxicity in po dosed Sprague-Dawley rat after 0.5 hr by rotarod test; type: toxicity, organism-based; settings: in vivo; in short: as §4
# Rattus norvegicus [15] = species: Rattus norvegicus; assay: Protective index, ratio of TD50 for Sprague-Dawley rat by rotarod test to ED50 for Sprague-Dawley rat by MES test after 0.5 hr; type: functional; in short: as §4
# Mus musculus [16] = assay: Anticonvulsant activity in ip dosed CF1 albino mouse assessed as inhibition of maximal electroshock-induced electrical stimulus at 300 mg/kg after 4 hrs; type: functional, organism-based; parameters: dose 300 mg/kg; in short: as §2
# Rattus norvegicus [17] = assay: Anticonvulsant activity in Sprague-Dawley rat assessed as protection against seizure at 30 mg/kg, po after 0.25 hr by maximal electroshock test; type: functional; in short: as §1
# Mus musculus [18] = assay: Anticonvulsant activity in ip dosed CF1 albino mouse assessed as inhibition of subcutaneous pentylenetetrazole-induced electrical stimulus after 0.5 hr; type: functional; in short: as §2
# Rattus norvegicus [19] = assay: Antiepileptic activity in pilocarpine-induced status prevention in Sprague-Dawley rat assessed as weight change in post first stage 3 seizure at 450 mg/kg after 24 hrs; type: functional
# In short: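 Pilocarpine-induced status prevention in rats. Compound given ip at time zero (65 or 450 mg/kg), followed by a challenge dose of pilocarpine. Seizure severity scored on the Racine scale. Average weight change (g, ±SEM) recorded for protected and non-protected rats.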
# Mus musculus [20] = assay: Anticonvulsant activity in ip dosed CF1 albino mouse assessed as inhibition of maximal electroshock-induced electrical stimulus at 300 mg/kg after 0.5 hr; type: functional, organism-based; parameters: dose 300 mg/kg; in short: as §2
# Mus musculus [21] = assay: Neurotoxicity in ip dosed CF1 albino mouse after 4 hrs by rotarod test; type: toxicity, organism-based; settings: in vivo; in short: as §3
# Mus musculus [22] = assay: Anticonvulsant activity in ip dosed CF1 albino mouse assessed as inhibition of subcutaneous pentylenetetrazole-induced electrical stimulus after 4 hrs; type: functional; in short: as §2
# Rattus norvegicus [23] = assay: Anticonvulsant activity in Sprague-Dawley rat assessed as protection against seizure at 50 mg/kg, po after 0.5 hr by subcutaneous pentylenetetrazole test; type: functional
# In short: (§5)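 Male Sprague–Dawley rats dosed orally at 50 mg/kg as a 0.5% methylcellulose/water suspension, four animals per time point. Convulsant given subcutaneously at 0.25, 0.5, 1, 2 and 4 h after dosing; rotorod motor impairment assessed in parallel. Read-out: number of rats of four protected.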
# Mus musculus [24] = assay: Neurotoxicity in ip dosed CF1 albino mouse at 300 mg/kg after 0.5 hr by rotarod test; type: toxicity, organism-based; parameters: dose 300 mg/kg, route intraperitoneal; settings: in vivo; in short: as §3
# Rattus norvegicus [25] = assay: Anticonvulsant activity in Sprague-Dawley rat assessed as protection against seizure rat at 50 mg/kg, po after 0.25 hr by subcutaneous pentylenetetrazole test; type: functional; in short: as §5
# Rattus norvegicus [26] = assay: Anticonvulsant activity in Sprague-Dawley rat assessed as protection against seizure at 50 mg/kg, po after 1 hr by subcutaneous pentylenetetrazole test; type: functional, organism-based; parameters: dose 50 mg/kg; in short: as §5
# Rattus norvegicus [27] = assay: Neurotoxicity in po dosed Sprague-Dawley rat at 50 mg/kg by rotarod test; type: toxicity, organism-based; parameters: dose 50 mg/kg, route oral; settings: in vivo; in short: as §5
# Rattus norvegicus [28] = assay: Anticonvulsant activity in Sprague-Dawley rat assessed as protection against seizure at 50 mg/kg, po after 2 hrs by subcutaneous pentylenetetrazole test; type: functional, organism-based; parameters: dose 50 mg/kg; in short: as §5
# Rattus norvegicus [29] = assay: Anticonvulsant activity in Sprague-Dawley rat assessed as protection against seizure at 50 mg/kg, po after 4 hrs by subcutaneous pentylenetetrazole test; type: functional; in short: as §5
# Rattus norvegicus [30] = species: Rattus norvegicus; assay: Anticonvulsant activity in rat assessed as inhibition of maximal electroshock-induced electrical stimulus; type: functional
# Rattus norvegicus [31] = species: Rattus norvegicus; assay: Protective index, ratio of TD50 for rat by rotarod test to ED50 for rat by MES test; type: functional
Compound,log K [7],Activity (Rattus norvegicus [1]),Activity (Rattus norvegicus [2]),Activity (Mus musculus [3]) [mg/kg],Activity (Rattus norvegicus [4]),Activity (Mus musculus [5]),Activity (Mus musculus [6]) [mg/kg],Activity (Mus musculus [8]) [mg/kg],Activity (Rattus norvegicus [9]),Activity (Mus musculus [10]),Activity (Mus musculus [11]) [mg/kg],Activity (Mus musculus [16]),Activity (Rattus norvegicus [17]),Activity (Mus musculus [18]) [mg/kg],also measured
CC1(C)CC(=O)N(Nc2ccccc2)C1=O,1.471,inactive,inactive,300,50%,Not Active,–,–,inactive,inactive,100,inactive,25%,300,ED50 (Rattus norvegicus [13]): 69.9 mg/kg; TD50 at 0.5 h [14]: 500 mg/kg; Ratio TD50/ED50 (Rattus norvegicus [15]): 7.15
Cc1ccc(NN2C(=O)C3CCCCC3C2=O)cc1 (stereo unspecified),2.028,–,–,–,–,Not Active,–,–,–,inactive,300,inactive,–,–,Activity (Rattus norvegicus [19]): 10.2 g; Activity (Mus musculus [20]): inactive; Activity (Mus musculus [12]): inactive
O=C1C2CCCCC2C(=O)N1Nc1ccccc1 (stereo unspecified),1.937,25%,inactive,300,inactive,Not Active,–,–,inactive,inactive,–,inactive,inactive,300,Activity (Rattus norvegicus [23]): inactive; Activity (Mus musculus [24]): Not Active; Activity (Rattus norvegicus [25]): 25%; Activity (Rattus norvegicus [26]): inactive; Activity (Rattus norvegicus [27]): Non-toxic; Activity (Rattus norvegicus [28]): inactive; Activity (Rattus norvegicus [29]): inactive
O=C1CC2(CCCC2)C(=O)N1Nc1ccccc1,–,–,–,–,–,–,–,–,–,–,–,–,–,–,ED50 (Rattus norvegicus [30]): 76.3 mg/kg; Ratio TD50/ED50 (Rattus norvegicus [31]): 3.44

# The next lines start with results.
log K [7],Compound,Activity (Rattus norvegicus [1]),Activity (Rattus norvegicus [2]),Activity (Mus musculus [3]) [mg/kg],Activity (Rattus norvegicus [4]),Activity (Mus musculus [5]),Activity (Mus musculus [6]) [mg/kg],Activity (Mus musculus [8]) [mg/kg],Activity (Rattus norvegicus [9]),Activity (Mus musculus [10]),Activity (Mus musculus [11]) [mg/kg],Activity (Mus musculus [16]),Activity (Rattus norvegicus [17]),Activity (Mus musculus [18]) [mg/kg],also measured
1.864,CC1(C)CC(=O)N(Nc2ccc(Br)cc2)C1=O,25%,50%,300,25%,Not Active,100,300,50%,inactive,300,–,–,–,Activity (Mus musculus [12]): inactive
2.334,CCC1(C)CC(=O)N(Nc2ccc(Cl)cc2Cl)C1=O (stereo unspecified),25%,inactive,300,inactive,–,100,300,25%,–,30,–,inactive,100,Activity (Mus musculus [21]): 300 mg/kg; Activity (Mus musculus [22]): 300 mg/kg
2.552,CCC1(CC)CC(=O)N(Nc2ccc(Cl)cc2Cl)C1=O,–,–,300,–,Not Active,100,300,–,inactive,100,–,–,100,–
